Experimental data: ChEMBL document CHEMBL1123952, “(Phosphinyloxy)acyl amino acid inhibitors of angiotensin converting enzyme (ACE). 1. Discovery of (S)-1-[6-amino-2-[[hydroxy(4-phenylbutyl)phosphinyl]oxy]-1-oxohexyl]-L -proline a novel orally active inhibitor of ACE” (J Med Chem, 1988)

Experiments:
Rattus norvegicus [1] = assay: In vivo inhibition angiotensin I induced pressor effect after po administration of 5 umol/kg in rats; assay type: functional
Procedure, shortened: (§1)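 Normotensive catheterized male Sprague-Dawley rats (225-275 g), conscious and unrestrained. Compound was given orally at 5.0 µmol/kg in water, 5% NaHCO3 or 1% agar suspension. Angiotensin I (310 ng/kg iv) pressor responses were compared with pre-dose responses for up to 280 min. Maximum percent inhibition is the mean of four animals.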

[2] = biological target: T1, Angiotensin-converting enzyme (Oryctolagus cuniculus, UniProt P12822); assay: In vitro inhibition of angiotensin I converting enzyme in rabbit lung with hippuryl-histidyl-leucine as substrate; assay type: tissue-based; details: read-out: I50
T1 sequence (P12822 whole entry): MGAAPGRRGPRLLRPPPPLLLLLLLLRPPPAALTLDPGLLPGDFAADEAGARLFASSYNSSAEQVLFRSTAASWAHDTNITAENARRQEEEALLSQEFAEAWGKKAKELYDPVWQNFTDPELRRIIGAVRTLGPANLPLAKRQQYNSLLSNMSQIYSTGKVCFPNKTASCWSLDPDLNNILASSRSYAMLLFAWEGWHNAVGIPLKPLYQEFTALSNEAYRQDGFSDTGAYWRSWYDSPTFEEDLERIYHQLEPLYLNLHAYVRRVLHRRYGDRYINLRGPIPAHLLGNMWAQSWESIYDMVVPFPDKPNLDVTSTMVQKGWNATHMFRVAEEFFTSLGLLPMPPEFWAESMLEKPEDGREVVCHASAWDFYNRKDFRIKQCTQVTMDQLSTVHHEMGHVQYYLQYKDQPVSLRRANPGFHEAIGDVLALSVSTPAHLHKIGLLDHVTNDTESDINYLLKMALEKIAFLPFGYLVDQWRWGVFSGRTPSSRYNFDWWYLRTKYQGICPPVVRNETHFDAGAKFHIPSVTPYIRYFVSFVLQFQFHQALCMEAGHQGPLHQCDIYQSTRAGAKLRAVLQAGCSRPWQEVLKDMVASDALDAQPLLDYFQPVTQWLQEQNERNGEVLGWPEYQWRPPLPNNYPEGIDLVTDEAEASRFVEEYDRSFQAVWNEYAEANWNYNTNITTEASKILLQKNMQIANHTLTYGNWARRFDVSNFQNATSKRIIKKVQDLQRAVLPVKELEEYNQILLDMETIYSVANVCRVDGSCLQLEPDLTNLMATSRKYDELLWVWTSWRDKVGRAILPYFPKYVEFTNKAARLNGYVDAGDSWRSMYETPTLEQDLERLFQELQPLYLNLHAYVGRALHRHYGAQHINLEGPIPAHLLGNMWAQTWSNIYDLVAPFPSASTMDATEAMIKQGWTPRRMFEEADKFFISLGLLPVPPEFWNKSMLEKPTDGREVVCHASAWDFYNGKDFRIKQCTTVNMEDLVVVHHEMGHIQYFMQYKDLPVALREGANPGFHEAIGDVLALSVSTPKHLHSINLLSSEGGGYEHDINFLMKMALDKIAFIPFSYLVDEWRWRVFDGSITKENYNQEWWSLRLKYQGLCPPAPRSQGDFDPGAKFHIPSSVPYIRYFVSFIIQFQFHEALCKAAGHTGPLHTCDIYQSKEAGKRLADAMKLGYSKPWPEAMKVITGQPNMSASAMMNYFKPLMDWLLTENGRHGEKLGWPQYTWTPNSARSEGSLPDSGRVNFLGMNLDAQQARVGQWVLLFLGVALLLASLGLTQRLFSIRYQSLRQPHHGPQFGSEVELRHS
Procedure, shortened: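 Rabbit lung ACE with synthetic substrate hippurylhistidylleucine; the liberated hippuric acid was quantitated spectrophotometrically. Conditions follow the authors' earlier method.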

Rattus norvegicus [3] = assay: In vivo inhibition of angiotensin I induced pressor effect after iv administration in rats; assay type: functional
Procedure, shortened: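 Conscious, unrestrained male Sprague-Dawley rats (225-275 g) with aortic and vena caval catheters, recovered at least 2 weeks. […] Compound was given iv in water or 5% NaHCO3 and responses followed up to 70 min. Maximum inhibition was averaged over four rats per dose; ED50 was interpolated from the maximum-inhibition vs dose plot.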

Rattus norvegicus [4] = assay: In vivo inhibition of angiotensin I induced pressor effect after po administration in rats; assay type: functional
Procedure, shortened: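 Oral dosing of conscious catheterized male Sprague-Dawley rats (225-275 g) in water, 5% NaHCO3 or 1% agar suspension. Angiotensin I (310 ng/kg iv) pressor responses were followed up to 280 min against pre-dose values, with four rats per dose. ED50 was interpolated from a plot of maximum inhibition vs dose.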

Rattus norvegicus [5] = assay: In vivo inhibition angiotensin I induced pressor effect after (5 uML/kg) p.o. administration in rats; assay type: functional; procedure, shortened: as §1

| Compound | inhibition in vivo at 5 µmol/kg (Rattus norvegicus [1]) | IC50 [2] | ED50 (Rattus norvegicus [3]) | ED50 (Rattus norvegicus [4]) | Inhibition (Rattus norvegicus [5]) |
| --- | --- | --- | --- | --- | --- |
| CC(C)CCCP(=O)(O)O[C@@H](CCCCN)C(=O)N1CCC[C@H]1C(=O)O | 69% | 150 nM | 0.095 µmol/kg |  |  |
| NCCCC[C@H](OP(=O)(O)CCc1ccccc1)C(=O)N1CCC[C@H]1C(=O)O | 65% | 190 nM | 0.217 µmol/kg | 1.39 µmol/kg |  |
| CC(=O)NCCCC[C@H](OP(=O)(O)CCCCc1ccccc1)C(=O)N1CCC[C@H]1C(=O)O |  | 180 nM | < 1.4 µmol/kg |  |  |
| CCCCP(=O)(O)O[C@@H](CCCCN)C(=O)N1CCC[C@H]1C(=O)O | 27% | 96 nM | 0.091 µmol/kg |  |  |
| NCCCC[C@H](OP(=O)(O)CCCCCc1ccccc1)C(=O)N1CCC[C@H]1C(=O)O | 65% | 14 nM | 0.067 µmol/kg |  |  |
| CCCCCCCCCP(=O)(O)O[C@@H](CCCCN)C(=O)N1CCC[C@H]1C(=O)O | 23% | 31 nM | 0.13 µmol/kg |  |  |
| N=C(N)NCCC[C@H](OP(=O)(O)CCCCc1ccccc1)C(=O)N1CCC[C@H]1C(=O)O | 40% | 19 nM | 0.12 µmol/kg |  |  |
| C[C@H](N[C@@H](CCc1ccccc1)C(=O)O)C(=O)N1CCC[C@H]1C(=O)O [ENALAPRILAT ANHYDROUS] |  |  | 0.033 µmol/kg | 5.13 µmol/kg |  |
| CCCCCCCP(=O)(O)O[C@@H](CCCCN)C(=O)N1CCC[C@H]1C(=O)O | 75% | 19 nM | 0.12 µmol/kg | 0.62 µmol/kg |  |
| NCCCC[C@H](OP(=O)(O)CCCCc1ccc(F)cc1)C(=O)N1CCC[C@H]1C(=O)O | 81% | 31 nM | 0.067 µmol/kg | 0.89 µmol/kg |  |
| CCCCC(C)CP(=O)(O)O[C@@H](CCCCN)C(=O)N1CCC[C@H]1C(=O)O (stereo not given in full) | 68% | 40 nM | 0.14 µmol/kg |  |  |
| O=C(O)[C@@H]1CCCN1C(=O)[C@H](CCc1ccccc1)OP(=O)(O)CCCCc1ccccc1 |  | 640 nM | 29 µmol/kg |  |  |
| NCCCC[C@H](NP(=O)(O)CCCCc1ccccc1)C(=O)N1CCC[C@H]1C(=O)O |  | 9 nM | 0.022 µmol/kg | 2.6 µmol/kg |  |
| CCCCCCCCCCP(=O)(O)O[C@@H](CCCCN)C(=O)N1CCC[C@H]1C(=O)O | 2% | 95 nM | 0.17 µmol/kg |  |  |
| N=C(N)NCCCCC[C@H](OP(=O)(O)CCCCc1ccccc1)C(=O)N1CCC[C@H]1C(=O)O |  | 32 nM | > 1.5 µmol/kg |  |  |
| N=C(N)NCCCC[C@H](OP(=O)(O)CCCCc1ccccc1)C(=O)N1CCC[C@H]1C(=O)O | 48% | 6.2 nM | 0.045 µmol/kg |  |  |
| NCCCC[C@H](OP(=O)(O)CCCCC1CCCCC1)C(=O)N1CCC[C@H]1C(=O)O | 68% | 55 nM | 0.18 µmol/kg | 2.3 µmol/kg |  |
| NCCCCC(CP(=O)(O)CCCCc1ccccc1)C(=O)N1CCC[C@H]1C(=O)O (stereo not given in full) |  | 85 nM | 0.18 µmol/kg | 35 µmol/kg |  |

| Compound | inhibition in vivo at 5 µmol/kg (Rattus norvegicus [1]) | IC50 [2] | ED50 (Rattus norvegicus [3]) | ED50 (Rattus norvegicus [4]) | Inhibition (Rattus norvegicus [5]) |
| --- | --- | --- | --- | --- | --- |
| NCCCC[C@H](OP(=O)(O)CCCCc1cccnc1)C(=O)N1CCC[C@H]1C(=O)O | 56% | 94 nM | 0.19 µmol/kg |  |  |
| C[C@H](OP(=O)(O)CCCCc1ccccc1)C(=O)N1CCC[C@H]1C(=O)O |  | 59 nM | 0.75 µmol/kg | > 25 µmol/kg |  |
| C[C@H](CS)C(=O)N1CCC[C@H]1C(=O)O [CAPTOPRIL] |  |  | 0.092 µmol/kg | 0.73 µmol/kg |  |
| C[C@H](CP(=O)(O)CCCCc1ccccc1)C(=O)N1CCC[C@H]1C(=O)O |  | 220 nM |  |  |  |
| CCCCCP(=O)(O)O[C@@H](CCCCN)C(=O)N1CCC[C@H]1C(=O)O | 57% | 27 nM | 0.071 µmol/kg |  |  |
| NCCCC[C@H](OP(=O)(O)CCCCc1ccccc1)C(=O)N1CCC[C@H]1C(=O)O [CERONAPRIL] |  | 36 nM | 0.063 µmol/kg | 0.53 µmol/kg | 90% |
| NCCCC[C@H](OP(=O)(O)CCCc1ccccc1)C(=O)N1CCC[C@H]1C(=O)O | 67% | 190 nM | 0.069 µmol/kg | 2.62 µmol/kg |  |
| NCCCCC[C@H](OP(=O)(O)CCCCc1ccccc1)C(=O)N1CCC[C@H]1C(=O)O |  | 110 nM | > 1.5 µmol/kg |  |  |
| CCCC[C@H](OP(=O)(O)CCCCc1ccccc1)C(=O)N1CCC[C@H]1C(=O)O |  | 180 nM | > 1.4 µmol/kg |  |  |
| CCCCCCP(=O)(O)O[C@@H](CCCCN)C(=O)N1CCC[C@H]1C(=O)O | 82% | 24 nM | 0.036 µmol/kg | 0.94 µmol/kg |  |
| CCCCCC(C)P(=O)(O)O[C@@H](CCCCN)C(=O)N1CCC[C@H]1C(=O)O (stereo not given in full) | 29% | 61 nM | 0.13 µmol/kg |  |  |
| C[C@H](NP(=O)(O)CCCCc1ccccc1)C(=O)N1CCC[C@H]1C(=O)O |  | 12 nM | 0.05 µmol/kg | 25 µmol/kg |  |
| NCCC[C@H](OP(=O)(O)CCCCc1ccccc1)C(=O)N1CCC[C@H]1C(=O)O | 28% | 390 nM | 1 µmol/kg |  |  |
| CC(=O)NCCC[C@H](OP(=O)(O)CCCCc1ccccc1)C(=O)N1CCC[C@H]1C(=O)O | 4% | 42 nM | 0.25 µmol/kg |  |  |
| CC(C)C[C@H](OP(=O)(O)CCCCc1ccccc1)C(=O)N1CCC[C@H]1C(=O)O |  | 3800 nM |  |  |  |
| CCOC(=O)[C@H](CCc1ccccc1)N[C@@H](C)C(=O)N1CCC[C@H]1C(=O)O |  |  |  | 0.46 µmol/kg |  |
| CCCCCCCCP(=O)(O)O[C@@H](CCCCN)C(=O)N1CCC[C@H]1C(=O)O | 83% | 38 nM | 0.091 µmol/kg | 1.4 µmol/kg |  |
